# Laboratory results: ChEMBL document CHEMBL4304834, “3-Amino-chromanes and Tetrahydroquinolines as Selective 5-HT2B, 5-HT7, or σ1 Receptor Ligands” (ACS Med Chem Lett, 2019)
# Tests used:
# [1] = target: 5-hydroxytryptamine receptor 2B (Homo sapiens, UniProt P41595); test: Displacement of [3H]-LSD from human recombinant 5-HT2B receptor stably expressed in HEK cells after 90 mins by microbeta scintillation counting method; assay type: cell-based; conditions: read-out: pKi (converted)
# Method in brief: (§1)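 Run by NIMH Psychoactive Drug Screening Program. Otherwise, competition binding curves are generated and pKi is taken from a sigmoidal curve fit. Data are either triplicate measurements within one experiment, with the error from the fit, or the mean of repeated experiments, each run in triplicate.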
# [2] = target: Sigma intracellular receptor 2 (Homo sapiens, UniProt Q5BJF2); test: Displacement of […] from human recombinant sigma2 receptor expressed in HEKT cells after 90 mins by microbeta scintillation counting method; assay type: cell-based; method in brief: as §1
# Sigma intracellular receptor 2, sequence (Q5BJF2 whole entry): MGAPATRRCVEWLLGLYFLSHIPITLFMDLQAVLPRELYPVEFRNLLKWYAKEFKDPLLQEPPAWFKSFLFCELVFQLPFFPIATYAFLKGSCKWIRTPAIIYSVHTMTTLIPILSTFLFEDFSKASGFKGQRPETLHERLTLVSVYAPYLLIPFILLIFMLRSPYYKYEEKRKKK
# [3] = target: GABA-A receptor; anion channel; test: Displacement of [3H]-Muscimol from GABAA receptor in rat brain incubated for 90 mins by microbeta scintillation counting method; assay type: tissue-based
# Method in brief: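 Radioligand binding run by the NIMH Psychoactive Drug Screening Program. Otherwise Ki comes from sigmoidal curve fits of triplicate measurements in a single experiment, or is averaged over repeated experiments each run in triplicate.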
# [4] = target: Sigma non-opioid intracellular receptor 1 (Homo sapiens, UniProt Q99720); test: Displacement of [3H]-Pentazocine from human recombinant sigma1 receptor expressed in HEKT cells after 90 mins by microbeta scintillation counting method; assay type: cell-based
# Sigma non-opioid intracellular receptor 1, sequence (Q99720 whole entry): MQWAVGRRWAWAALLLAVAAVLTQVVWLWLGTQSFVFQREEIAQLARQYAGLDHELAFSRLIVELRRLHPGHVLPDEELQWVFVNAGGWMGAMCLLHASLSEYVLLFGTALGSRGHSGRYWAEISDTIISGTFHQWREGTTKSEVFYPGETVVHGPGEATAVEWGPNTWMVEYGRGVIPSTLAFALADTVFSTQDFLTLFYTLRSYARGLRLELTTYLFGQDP
# [5] = target: T1, Alpha-1D adrenergic receptor (Homo sapiens) (UniProt P25100); test: Displacement of [3H]-Prazosin from human recombinant adrenergic Alpha1D receptor expressed in cells at 10 uM after 90 mins by microbeta scintillation counting method relative to control; assay type: cell-based
# T1 sequence (whole entry): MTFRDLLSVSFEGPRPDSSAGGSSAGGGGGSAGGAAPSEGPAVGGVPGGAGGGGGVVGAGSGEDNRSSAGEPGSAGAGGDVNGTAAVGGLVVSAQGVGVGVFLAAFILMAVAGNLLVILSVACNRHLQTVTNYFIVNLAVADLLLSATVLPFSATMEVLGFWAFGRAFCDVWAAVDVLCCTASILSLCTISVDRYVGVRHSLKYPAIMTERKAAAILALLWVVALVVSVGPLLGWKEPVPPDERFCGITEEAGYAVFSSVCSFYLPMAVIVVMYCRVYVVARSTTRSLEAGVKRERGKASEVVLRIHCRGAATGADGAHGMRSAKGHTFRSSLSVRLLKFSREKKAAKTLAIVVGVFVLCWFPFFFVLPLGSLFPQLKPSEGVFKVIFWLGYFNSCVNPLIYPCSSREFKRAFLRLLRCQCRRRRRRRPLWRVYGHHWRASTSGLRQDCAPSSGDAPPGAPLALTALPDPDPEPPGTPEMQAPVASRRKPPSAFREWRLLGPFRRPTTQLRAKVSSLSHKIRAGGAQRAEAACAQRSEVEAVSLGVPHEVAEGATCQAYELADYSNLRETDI
# [6] = target: 5-hydroxytryptamine receptor 1E (Homo sapiens, UniProt P28566); test: Displacement of [3H]-HT from human recombinant 5-HT1E receptor expressed in stable HEK cells at 10 uM after 90 mins by microbeta scintillation counting method relative to control; assay type: cell-based
# 5-hydroxytryptamine receptor 1E, sequence (P28566 whole entry): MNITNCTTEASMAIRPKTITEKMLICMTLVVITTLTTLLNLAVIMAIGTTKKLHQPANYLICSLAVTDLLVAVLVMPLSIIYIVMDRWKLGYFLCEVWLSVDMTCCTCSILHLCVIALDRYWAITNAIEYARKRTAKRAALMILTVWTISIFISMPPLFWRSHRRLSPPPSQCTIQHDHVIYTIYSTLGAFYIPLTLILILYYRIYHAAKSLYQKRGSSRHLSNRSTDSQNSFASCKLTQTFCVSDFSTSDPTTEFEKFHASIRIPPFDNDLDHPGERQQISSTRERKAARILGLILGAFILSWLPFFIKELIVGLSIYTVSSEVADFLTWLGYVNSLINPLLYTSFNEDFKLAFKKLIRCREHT
# Method in brief: (§2)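 Radioligand binding run by the NIMH Psychoactive Drug Screening Program. […] Otherwise Ki comes from sigmoidal curve fits of triplicate measurements in a single experiment, or is averaged over repeated experiments each run in triplicate.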
# [7] = target: Delta-type opioid receptor (Homo sapiens, UniProt P41143); test: Displacement of [3H]-DADLE from human recombinant DOR receptor expressed in stable HEK cells after 90 mins by microbeta scintillation counting method; assay type: cell-based; method in brief: as §2
# Delta-type opioid receptor, sequence (P41143 whole entry): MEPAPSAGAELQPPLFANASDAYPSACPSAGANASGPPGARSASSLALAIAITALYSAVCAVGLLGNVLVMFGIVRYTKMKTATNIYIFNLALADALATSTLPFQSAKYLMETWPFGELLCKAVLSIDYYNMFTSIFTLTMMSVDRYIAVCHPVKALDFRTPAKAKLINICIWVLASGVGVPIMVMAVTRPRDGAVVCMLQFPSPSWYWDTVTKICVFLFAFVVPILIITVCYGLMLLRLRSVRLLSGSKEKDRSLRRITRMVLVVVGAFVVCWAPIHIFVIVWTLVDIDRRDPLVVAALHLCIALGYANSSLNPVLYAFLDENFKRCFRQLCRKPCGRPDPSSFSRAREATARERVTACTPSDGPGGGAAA
# [8] = target: T2, 5-hydroxytryptamine receptor 2C (Homo sapiens, UniProt P28335); test: Displacement of [3H]-Mesulergine from human recombinant 5-HT2C receptor expressed in HEKT cells after 90 mins by microbeta scintillation counting method; assay type: cell-based; method in brief: as §2
# T2 sequence (P28335 whole entry): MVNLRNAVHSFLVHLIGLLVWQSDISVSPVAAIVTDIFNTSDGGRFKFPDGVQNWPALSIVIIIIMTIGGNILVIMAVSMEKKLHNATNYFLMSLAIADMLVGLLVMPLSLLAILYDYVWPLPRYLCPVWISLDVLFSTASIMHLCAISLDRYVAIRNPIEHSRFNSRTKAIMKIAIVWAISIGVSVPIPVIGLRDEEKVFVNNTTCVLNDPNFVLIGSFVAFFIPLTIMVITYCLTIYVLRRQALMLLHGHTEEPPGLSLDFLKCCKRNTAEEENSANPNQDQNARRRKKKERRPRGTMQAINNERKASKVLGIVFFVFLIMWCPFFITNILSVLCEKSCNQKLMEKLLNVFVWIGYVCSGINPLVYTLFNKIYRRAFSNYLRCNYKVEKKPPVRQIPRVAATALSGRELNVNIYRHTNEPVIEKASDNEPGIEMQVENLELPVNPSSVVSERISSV
# [9] = target: T3, Alpha-2A adrenergic receptor (Homo sapiens, UniProt P08913); test: Displacement of [3H]-Rauwolscine from human recombinant adrenergic Alpha2A receptor expressed in stable MDCK cells after 90 mins by microbeta scintillation counting method; assay type: cell-based
# T3 sequence (P08913 whole entry): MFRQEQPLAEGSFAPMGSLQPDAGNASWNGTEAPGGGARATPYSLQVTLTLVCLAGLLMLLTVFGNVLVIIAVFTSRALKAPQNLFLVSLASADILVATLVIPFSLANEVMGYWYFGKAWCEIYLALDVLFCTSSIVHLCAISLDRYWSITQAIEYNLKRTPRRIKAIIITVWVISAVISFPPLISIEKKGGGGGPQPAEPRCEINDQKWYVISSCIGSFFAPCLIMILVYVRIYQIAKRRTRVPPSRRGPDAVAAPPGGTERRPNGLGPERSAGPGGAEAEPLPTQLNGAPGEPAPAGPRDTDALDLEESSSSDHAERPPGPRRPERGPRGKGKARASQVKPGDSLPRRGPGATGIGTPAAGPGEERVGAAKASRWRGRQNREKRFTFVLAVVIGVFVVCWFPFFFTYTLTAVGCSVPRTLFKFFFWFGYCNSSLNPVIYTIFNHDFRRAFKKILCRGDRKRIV
# Method in brief: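 Radioligand binding was run by the NIMH Psychoactive Drug Screening Program. Compounds were first screened at 10 μM. Those giving ≥50% binding were taken to full competition curves. Ki is reported as pKi from a sigmoidal curve fit of triplicate measurements in a single experiment; the error is the curve-fit error.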
# D(2) dopamine receptor = D(2) dopamine receptor (Homo sapiens, UniProt P14416); test: Displacement of [3H]-N-methylspiperone from human recombinant dopamine D2 receptor expressed in stable fibroblast cells at 10 uM after 90 mins by microbeta scintillation counting method relative to control; assay type: cell-based; method in brief: as §2
# D(2) dopamine receptor, sequence (P14416 whole entry): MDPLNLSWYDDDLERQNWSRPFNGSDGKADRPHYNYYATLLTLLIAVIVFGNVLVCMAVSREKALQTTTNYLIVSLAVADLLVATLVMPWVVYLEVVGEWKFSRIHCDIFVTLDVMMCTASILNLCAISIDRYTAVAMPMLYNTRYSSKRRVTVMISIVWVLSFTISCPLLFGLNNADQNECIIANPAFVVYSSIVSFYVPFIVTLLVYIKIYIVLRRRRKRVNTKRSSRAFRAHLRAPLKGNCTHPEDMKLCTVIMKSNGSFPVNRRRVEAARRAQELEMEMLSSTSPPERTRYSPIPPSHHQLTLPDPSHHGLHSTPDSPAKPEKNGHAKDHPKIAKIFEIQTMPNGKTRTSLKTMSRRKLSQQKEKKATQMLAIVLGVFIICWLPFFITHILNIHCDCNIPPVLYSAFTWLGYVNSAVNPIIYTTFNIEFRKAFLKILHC
# 5-hydroxytryptamine receptor 2B, sequence (P41595 whole entry): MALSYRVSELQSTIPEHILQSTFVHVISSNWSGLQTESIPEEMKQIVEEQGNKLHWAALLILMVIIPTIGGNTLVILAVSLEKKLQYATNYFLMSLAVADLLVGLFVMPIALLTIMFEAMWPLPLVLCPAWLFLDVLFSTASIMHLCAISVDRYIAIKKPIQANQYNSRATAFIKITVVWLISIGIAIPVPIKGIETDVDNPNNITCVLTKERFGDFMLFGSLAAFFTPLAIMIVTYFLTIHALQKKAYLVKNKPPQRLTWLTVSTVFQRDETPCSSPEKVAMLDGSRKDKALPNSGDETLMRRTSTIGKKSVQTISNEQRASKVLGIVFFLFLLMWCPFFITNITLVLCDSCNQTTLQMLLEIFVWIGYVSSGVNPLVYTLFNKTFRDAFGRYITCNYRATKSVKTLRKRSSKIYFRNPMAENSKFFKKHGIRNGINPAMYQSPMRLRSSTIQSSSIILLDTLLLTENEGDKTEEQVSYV
SMILES,Ki [1] [nM],Ki [2] [nM],pKi [3],Ki ([4]; read-out: pKi (converted)) [nM],inhibition [5] [%],inhibition [6] [%],Ki [7] [nM],Ki [8] [nM],Ki [9] [nM],inhibition (D(2) dopamine receptor) [%],Ki ([4]; read-out: Ki) [nM]
CC[C@H]1c2cc(OC)ccc2CC[C@@]1(C)N (racemic),145,> 10000,< 5,126,< 50,< 50,> 10000,2510,6310,< 50,
CC[C@H]1c2cc(C)ccc2OC[C@@]1(C)N (racemic),178,> 10000,< 5,1000,< 50,< 50,> 10000,2510,> 10000,< 50,
CC[C@H]1c2ccccc2N(c2ccccc2)C[C@@]1(C)N (racemic),794,631,,316,,,> 10000,3980,398,,
C[C@@]12CN(c3ccccc3)c3ccccc3[C@@H]1CCN2 (racemic),,1000,,,,,> 10000,> 10000,,,
COc1cc(OC)c2c(c1)OC[C@@]1(C)NCC[C@@H]21 (racemic),251,> 10000,< 5,,< 50,< 50,> 10000,1580,,< 50,44
